Here are results for nine compounds from PMC2846203 (Journal of natural products, 2010).

Read-outs that look alike come from different tables or passages of the source. Marks after values point to notes of the source that are not given here.

Experiment [1] has as its system mice. Put plainly: antagonism of nicotine-induced antinociception, hot-plate test. It counts as in vivo, mouse. The conditions noted are these: for times more potent as an antagonist than varenicline in the hot-plate test: ratio of AD50 values. A general note: In hot-plate and tail-flick tests a longer latency is read as antinociception.
The next experiment concerns the target α4β2 nAChR (Rattus norvegicus, UniProt P09483+P12390). Kind of experiment: [3H]epibatidine binding assay. The settings on record: ratio of Ki values.
Experiment [2] has as its system mice. The settings on record: mouse, cited from earlier work.
The test system of experiment [3] is mice. The conditions noted are these: mouse, cited from earlier work. The source holds these as a separate data set.
Experiment [4] deals with mice. The settings on record: mouse, cited from earlier work. This is another data set of the same source.
Experiment [5] has as its system mice. The settings on record: mouse, cited from earlier work. The source holds these as a separate data set.
Experiment [6] concerns mice. Put plainly: antagonism of nicotine-induced antinociception, tail-flick test. Format: in vivo. The conditions noted are these: Mus musculus, sc, read-out: AD50 (µg/kg) tail-flick.
For experiment [7], the system named is mice. Kind of experiment: tail-flick test. Format: in vivo, mouse. In a few lines:
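D'Amour–Smith tail-flick in mice. Racemic hydrochloride test compound given s.c., with testing 5 min later. %MPE = [(test−control)/(10−control)]×100. 8–12 mice per dose, minimum four doses; ED50 with confidence limits from the dose-response curve.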

Experiment [8] deals with mice. Put plainly: hot-plate test. Format: in vivo, mouse. In a few lines: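 Mice in a 10 cm glass cylinder on a 55.0 °C hot plate. Two control latencies, at least 10 min apart, per mouse; normal latency 8–12 sec. Endpoint: jumping or paw licking. Eight mice per dose got racemic hydrochloride test compound s.c. and were tested 5 min later. %MPE = [(test−control)/(40−control)]×100; ED50 from dose-response curve.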

Experiment [9] relates to mice. The settings on record: mouse; antagonism of nicotine-induced antinociception; cited from earlier work.
Experiment [10] relates to mice. The settings on record: mouse; antagonism of nicotine-induced antinociception; cited from earlier work. This is another data set of the same source.
Experiment [11] has as its system mice. Kind of experiment: hypothermia. Format: in vivo, mouse. The settings on record: ratio of ED50 values. A digest of the protocol:
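Mouse rectal temperature read by thermistor probe (inserted 24 mm) and digital thermometer, just before and 30 min after s.c. saline or racemic hydrochloride test compound. Change in temperature calculated for each mouse.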

In experiment [12] the test system is mice. Put plainly: spontaneous activity. The conditions noted are these: ratio of ED50 values. It counts as in vivo, mouse.

Chain of α4β2 nAChR (P12390 25-500): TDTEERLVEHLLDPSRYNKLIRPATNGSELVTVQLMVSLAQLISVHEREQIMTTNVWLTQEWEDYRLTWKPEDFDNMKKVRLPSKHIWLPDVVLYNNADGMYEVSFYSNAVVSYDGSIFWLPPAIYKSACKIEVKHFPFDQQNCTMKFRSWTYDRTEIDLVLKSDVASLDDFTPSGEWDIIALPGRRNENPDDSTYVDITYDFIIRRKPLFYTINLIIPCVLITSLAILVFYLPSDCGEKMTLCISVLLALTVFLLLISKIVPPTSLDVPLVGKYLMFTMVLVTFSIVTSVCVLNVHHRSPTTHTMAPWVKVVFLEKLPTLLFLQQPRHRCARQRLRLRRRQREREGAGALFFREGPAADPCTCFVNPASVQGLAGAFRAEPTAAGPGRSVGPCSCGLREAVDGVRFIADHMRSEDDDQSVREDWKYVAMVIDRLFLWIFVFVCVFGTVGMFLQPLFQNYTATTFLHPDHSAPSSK
Chain of α4β2 nAChR (P09483 31-630): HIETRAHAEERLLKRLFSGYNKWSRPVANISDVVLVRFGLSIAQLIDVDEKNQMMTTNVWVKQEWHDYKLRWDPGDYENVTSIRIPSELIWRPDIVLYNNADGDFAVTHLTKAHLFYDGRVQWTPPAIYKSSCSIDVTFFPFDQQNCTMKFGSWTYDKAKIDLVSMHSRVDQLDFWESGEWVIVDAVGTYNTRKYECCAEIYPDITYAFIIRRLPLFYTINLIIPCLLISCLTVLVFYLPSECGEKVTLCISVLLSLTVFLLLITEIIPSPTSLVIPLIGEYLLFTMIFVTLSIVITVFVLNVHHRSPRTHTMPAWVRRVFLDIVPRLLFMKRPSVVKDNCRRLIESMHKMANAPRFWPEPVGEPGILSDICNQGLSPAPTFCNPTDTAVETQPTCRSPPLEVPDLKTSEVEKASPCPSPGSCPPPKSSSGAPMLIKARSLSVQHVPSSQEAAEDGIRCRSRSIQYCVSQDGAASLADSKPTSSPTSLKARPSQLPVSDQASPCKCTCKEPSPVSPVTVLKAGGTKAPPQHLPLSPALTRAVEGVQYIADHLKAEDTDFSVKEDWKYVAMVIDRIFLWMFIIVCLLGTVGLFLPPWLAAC

Take `Fc1cccc(-c2cc([C@H]3C[C@@H]4CC[C@H]3N4)cnc2Cl)c1` [5c, 3′-(3-Fluorophenyl)epibatidine]: the “times more potent as an antagonist than varenicline in the hot-plate test” value (from here on “times more potent”) with mice [1] was determined as 5.5 times.
For the compound `Clc1ncc([C@H]2C[C@@H]3CC[C@H]2N3)cc1-c1ccccc1` [5a], on α4β2 nAChR, the “times higher affinity at the α4β2 nAChR than nicotine” value amounted to 71 times and the “times higher affinity at the α4β2 nAChR than varenicline” value came to 6 times. The ED50 mg/kg tail-flick in the experiment with mice [2] ((confidence limits)) was 0.7 ^g (0.5–1.0) mg/kg. Further, the ED50 mg/kg hot-plate in the experiment with mice [3] ((confidence limits)) was 1.0 ^g (0.5–2.0) mg/kg. For the same compound, in the experiment on mice [4] ((confidence limits)), the ED50 mg/kg hypothermia was 0.4 ^g (0.1–0.9) mg/kg. Besides, the “ED50 mg/kg spontaneous activity” value with mice [5] ((confidence limits)) is 0.35 ^g (0.2–0.85) mg/kg.
Consider `COc1ccc(-c2cc([C@H]3C[C@@H]4CC[C@H]3N4)cnc2Cl)cc1` [5k, 3′-(4-Methoxylphenyl)epibatidine], for which the ED50 in the experiment on mice [6] was 10 µg/kg.
As to `CN(C)c1cccc(-c2cc([C@H]3C[C@@H]4CC[C@H]3N4)cnc2Cl)c1` [5m, 3′-(3-Dimethylaminophenyl)epibatidine], the “agonist activity in the tail-flick test” value in the experiment on mice [7] (mouse) is on record as “did not have agonist activity”. Further, in the experiment on mice [8] (mouse), the “agonist activity in the hot-plate test” value is “did not have agonist activity”.
Take `c1cnc2cc3c(cc2n1)[C@@H]1CNC[C@H]3C1` [varenicline, reference compound]: in the experiment with mice [2], the “agonist activity in the tail-flick test” value is “inactive”. In addition, the “agonist activity in the hot-plate test” value in the experiment with mice [3] was “inactive”. In addition, the ED50 mg/kg hypothermia in the experiment on mice [4] is recorded as 2.8 mg/kg. The “ED50 mg/kg spontaneous activity” value in the experiment with mice [5] is reported as 2.1 mg/kg. Also, the “AD50 (µg/kg) tail-flick” value in the experiment on mice [9] is on record as 0.2 µg/kg. For the same compound, in the experiment with mice [10], the “AD50 (µg/kg) hot-plate” value was 470 µg/kg.
In the case of `Nc1cccc(-c2cc([C@H]3C[C@@H]4CC[C@H]3N4)cnc2Cl)c1` [5j, 3′-(3-Aminophenyl)epibatidine], the “times weaker than epibatidine (1), tail-flick” value with mice [7] (ratio of ED50 values) is given as 57 times. Besides, the “times weaker than epibatidine (1), hot-plate” value in the experiment on mice [8] (ratio of ED50 values) is 75 times. Besides, in the experiment with mice [11], the “times weaker than epibatidine (1), hypothermia” value was 76 times. For the same compound, the “times weaker than epibatidine (1), spontaneous activity” value with mice [12] came out at 30 times. Moreover, the “AD50 (µg/kg) hot-plate” value in the experiment with mice [1] (mouse, antagonism of nicotine-induced antinociception, (confidence limits)) is on record as 26 (5–90) µg/kg. In addition, the “times more potent” value in the experiment on mice [1] was determined as 18 times.
In the case of `Clc1cccc(-c2cc([C@H]3C[C@@H]4CC[C@H]3N4)cnc2Cl)c1` [5e, 3′-(3-Chlorophenyl)epibatidine], at α4β2 nAChR, the “selectivity for α4β2 nAChR relative to α7 nAChR” value was “greater than 2000 fold”. Also, the “times more potent” value in the experiment with mice [1] was 5.9 times.
Consider `Clc1ccc([C@@H]2C[C@H]3CC[C@@H]2N3)cn1` [(+)-epibatidine, epibatidine], for which the ED50 mg/kg tail-flick in the experiment on mice [2] is given as 0.0061 ^e mg/kg.
In the case of `Clc1ccc([C@@H]2C[C@H]3CC[C@@H]2N3)cn1` [(−)-epibatidine, epibatidine], the ED50 mg/kg tail-flick in the experiment on mice [2] is 0.0066 ^e mg/kg.
